# This is a sample that favours compounds with a hit; in the whole collection about 2.4% have one here.
# Ins promoter up: MIN6 insulin promoter up-regulation | MIN6 insulin promoter-GFP reporter, high-content imaging; stronger effect = higher value | z-score at 5 µM | actives 0.3% (n = 190,000);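 active = z-score above 3 at 5 µM with at least 500 cells counted in the well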
# Calb FLC: C. albicans growth modulation with fluconazole | C. albicans CaCi-2 + fluconazole, Alamar Blue growth, 48 h | growth inhibition, % (concentration not given with the values) | actives 0.57% (n = 300,000) | AID 1979;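 active = growth inhibition above about 58% in most replicates, limit read from the data, passing the limit was not always enough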;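 note: all wells also contain fluconazole at 8 µg/ml as a sub-toxic cotreatment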
# beta cell repl: induces beta-cell replication in MIN6 cells; MIN6 cells proliferation, ATPlite luminescence, 48 h; cells starved in 0.2% serum; 100% = growth in 10% serum; proliferation, % at 10 µM; actives 0.29% (n = 330,000); AID 2380;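 active = compounds whose signal lies at least 3.5 SD above the mean of all wells on their plate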
# SR-BI uptake up: activators of SR-BI mediated HDL lipid uptake | CHO ldlA[mSR-BI] cells, DiI-HDL uptake fluorescence, 3 h; 100 = double the neutral-control signal | activation, % at 12.5 µM | actives 0.096% (n = 320,000) | AID 504775;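 active = mean replicate activation of at least 60% and every replicate at or above 60%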
#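 material = CHO ldlA[mSR-BI] cells | medium = Ham's F12 with 0.5% BSA, HEPES 25 mM, pH 7.4 | reagent = fluorescent DiI-HDL, 10 µg/mL final | compound dosing = single-point compound dose | incubation = 3 h, 37 °C | measured by = bottom-read fluorescence, 550/595 nm | measure = HDL uptake via cellular fluorescence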
# m5-HT2A agonist: mouse HTR2A agonism via beta-arrestin recruitment; CHO-K1 mHTR2A beta-arrestin complementation, luminescence; percent of 30 µM serotonin response; activation, % at 7.6 µM; actives 0.66% (n = 360,000); AID 624169;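 active = activation above a run cutoff, the mean activation of all tested compounds plus 3 SD, cut at about 14% in these data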
# SR-BI DiI inh: inhibitors of mouse SR-BI mediated HDL lipid uptake; ldlA[mSR-BI] CHO cells, DiI-HDL uptake fluorescence, 3 h; actives 0.96% (n = 320,000); inhibition, % at 12.5 µM; Q61009;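 active = mean replicate inhibition of at least 70% and a set share of replicates each scoring 70 or more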
# Target sequence (Q61009 whole entry, looked up): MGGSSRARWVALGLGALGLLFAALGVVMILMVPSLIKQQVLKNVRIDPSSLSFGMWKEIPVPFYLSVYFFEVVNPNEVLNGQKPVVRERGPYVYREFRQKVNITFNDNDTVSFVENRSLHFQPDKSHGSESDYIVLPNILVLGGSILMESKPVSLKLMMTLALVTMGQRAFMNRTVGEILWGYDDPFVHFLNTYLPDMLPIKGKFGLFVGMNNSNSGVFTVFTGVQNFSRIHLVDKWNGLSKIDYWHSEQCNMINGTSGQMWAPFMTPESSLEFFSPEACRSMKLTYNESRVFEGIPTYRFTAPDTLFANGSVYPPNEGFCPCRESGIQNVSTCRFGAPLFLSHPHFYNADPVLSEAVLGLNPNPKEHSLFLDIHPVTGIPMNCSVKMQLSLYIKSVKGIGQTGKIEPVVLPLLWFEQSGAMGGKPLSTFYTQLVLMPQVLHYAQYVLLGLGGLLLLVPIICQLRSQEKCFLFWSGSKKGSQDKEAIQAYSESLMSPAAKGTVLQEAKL
# MOR ag counter: activates human mu opioid receptor in HTR2A counterscreen. shares compounds with m5-HT2A agonist. U2OS OPRM1 beta-arrestin PathHunter, luminescence; DMSO 0%, DAMGO 9.3 µM 100%. activation, % at 9.3 µM. actives 5.3% (n = 2,300);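 active = mean activation above the mean of DMSO-only wells plus 3 SD, cut at about 0.5% in these data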
# m5-HT2A ag conf: mouse HTR2A agonism confirmed | CHO-K1 PathHunter beta-arrestin recruitment, luminescence; DMSO 0%, 30 µM serotonin 100% | shares compounds with m5-HT2A agonist | AID 624381 | actives 19% (n = 2,300) | activation, % at 7.6 µM;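 active = mean activation across triplicates above the hit threshold derived in the original primary screen, cut at about 15% in these data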
# A number is an active result; - = inactive; . = no result shown.
SMILES,Ins promoter up,Calb FLC,beta cell repl,SR-BI uptake up,m5-HT2A agonist,SR-BI DiI inh,MOR ag counter,m5-HT2A ag conf
CCCn1c(SCC(=O)NCCc2ccc(Cl)cc2Cl)n[nH]c1=O,-,-,-,-,16,-,-,-
CCOC(=O)Cn1cnc2c(cnn2-c2ccc(OC)cc2)c1=O,.,-,-,-,-,-,.,.
C/C(=N\NC(=O)c1ccc(-n2cnnn2)cc1)c1ccc(C)cc1,.,.,-,-,-,-,.,.
CC(C)=CCc1cc(-c2oc3cc(O)cc(O)c3c(=O)c2O)ccc1O,.,-,-,-,-,-,.,.
Cc1ccc(C)c(S(=O)(=O)NCc2ccc(C(=O)N3CCN(c4ccccc4)CC3)cc2)c1,.,-,-,-,-,-,.,.
O=C1CC(=O)Nc2cc(S(=O)(=O)N3CCOc4ccccc43)ccc2N1,.,-,-,-,26,-,-,-
Cc1ccc2c(c1)[C@H]1[C@H](CO2)[C@H](c2ccccc2)[C@]2(C)C(=O)N(CC3CCCO3)CC(=O)N12 (stereo not given in full),.,.,-,-,17.7,-,-,-
OC[C@@H]1CN(Cc2ccccc2)C[C@H](n2cnc3c(NCc4ccco4)ncnc32)O1,.,.,.,.,-,.,.,.
CC[C@]1(C(=O)OC)[C@H]2C(=O)N(Cc3ccccc3)C(=O)[C@H]2[C@H]2CN(C)C(=NCc3ccccc3)N21,.,.,.,-,21.3,-,-,-
CC1=C(C(=O)NCc2ccc(Cl)cc2)C2(CCC(C)CC2)OC1=O (stereo not given),.,-,-,-,-,-,.,.
CN(C)S(=O)(=O)c1ccc(NC(=O)COc2cccc3c2OC(C)(C)C3)cc1,.,.,-,-,-,-,.,.
CCOC(=O)C1(C)CCN1C(=O)c1ccc(SC(F)(F)F)cc1 (stereo not given),.,.,.,.,16,.,-,-
COc1ccc(S(=O)(=O)N2c3ccccc3NC(=O)CC2C)cc1 (stereo not given),.,-,-,-,19.0,-,-,-
COc1ccccc1C1=Nn2c(nnc2C2CCCCC2)SC1,.,.,-,-,-,-,.,.
c1nc(N2CCN(Cc3ccc4c(c3)OCO4)CC2)c2[nH]cnc2n1,-,-,-,-,20.4,-,-,74.8
C[C@@H]1CN([C@@H](C)CO)C(=O)c2cc(NS(C)(=O)=O)ccc2O[C@@H]1CN(C)S(=O)(=O)c1ccccc1,.,.,-,-,-,-,.,.
C#Cc1cccc(N2C(=O)C3C4C=CC(C3C2=O)C2C(=O)N(c3cccc(C#C)c3)C(=O)C42)c1 (stereo not given),.,.,.,-,-,-,.,.
O=c1c2ccccc2nc(/C=C/c2c[nH]c3ccccc23)n1CCO,-,-,-,-,14.5,-,-,-
COc1cccc(NC(=O)C(=O)NCCC2CCCCN2S(=O)(=O)c2cccs2)c1 (stereo not given),.,-,-,-,-,-,.,.
COc1cc2cnc(-c3cccnc3)cc2cc1OC,.,.,-,-,-,-,.,.
COc1ccc(CNc2ccc(C)c(C)c2)c(OC)c1OC,-,-,-,-,-,-,.,.
Cc1cc(C=O)sc1[B-](F)(F)F,.,.,.,-,15,-,-,-
CCCc1ccc(OCC(O)CN2CCN(c3ccccc3)CC2)cc1 (stereo not given),-,-,-,-,-,-,.,.
CC(C)(C)NS(=O)(=O)c1cc(C(=O)Nc2sccc2C#N)ccc1Cl,-,-,-,-,18,-,-,15
c1cnc(N2CCN(Cc3ccc4c(c3)OCO4)CC2)nc1,-,-,-,-,41.7,-,-,169.0
